From ChEMBL document CHEMBL3632502, “Bivalent ligands incorporating curcumin and diosgenin as multifunctional compounds against Alzheimer's disease” (Bioorg Med Chem, 2015)
Blank lines part the entries; values can stand above or below the molecule they belong to. Calls of active or inactive are those of the source. No cut-off for these calls is given here.

What was measured:
MC65 [1] = assay: (§1) Neuroprotective activity against tetracycline deficiency-mediated cell viability loss in human MC65 cells at 1 uM after 72 hrs by MTT assay relative to control; format: functional
Method in brief: (§2)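 MC65 cells washed twice in PBS, seeded in Opti-MEM at 4×10^4 cells/well, treated at 37 °C under +TC or −TC for 72 h. MTT (5 mg/mL in PBS) added for 4 h, formazan dissolved in DMSO, A570 read. Viability expressed as percent of +TC control; EC50 from concentration series, SEM.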

[2] = as §1; format: functional; method in brief: as §2
[3] = Neuroprotective activity against tetracycline deficiency-mediated cell viability loss in human MC65 cells after 72 hrs by MTT assay; format: functional, cell-based; details: MC65, 72 h; method in brief: as §2
MC65 [4] = assay: Antioxidant activity in human MC65 cells assessed as decrease in tetracycline deficiency-mediated reactive oxygen species formation at 0.3 uM after 48 hrs by DCFH-DA probe-based flow cytometric analysis; format: functional, cell-based
Method in brief: (§3)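 MC65 cells washed in PBS, resuspended in Opti-MEM, seeded at 2×10^6 cells/well, treated at 37 °C with or without TC (1 μg/mL in culture medium) for 48 h. Harvested cells washed in cold PBS, loaded with 25 μM DCFH-DA in PBS for 1 h in the dark, and analysed by flow cytometry. Fluorescence expressed as percent of control.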

[5] = Metal chelating activity assessed as compound-Fe2+ complex formation at 50 uM after 10 mins by UV-vis spectra analysis; format: physicochemical
Method in brief: (§4)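 Compound (50 μM) mixed with CuSO4, FeCl2 or ZnCl2 (50 μM) in deionized water, kept 10 min at room temperature, then UV absorption spectrum recorded from 200 to 600 nm.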

[6] = Metal chelating activity assessed as compound-Cu2+ complex formation at 50 uM after 10 mins by UV-vis spectra analysis; format: physicochemical; method in brief: as §4
[7] = Metal chelating activity assessed as compound-Zn2+ complex formation at 50 uM after 10 mins by UV-vis spectra analysis; format: physicochemical; method in brief: as §4
[8] = target: Amyloid-beta precursor protein (Homo sapiens) (UniProt P05067); assay: Binding affinity to amyloid beta in human MC65 cells assessed as inhibition of tetracycline deficiency-induced amyloid beta oligomerization after 48 hrs by Western blot analysis; format: cell-based
Method in brief: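 MC65 cells in Opti-MEM (2×10^6 cells/well) treated at 37 °C under +TC or −TC for 48 h, then lysed by sonication in Tricine buffer. Supernatant protein (20.0 μg, Bradford-quantified) run on Tris-Tricine SDS-PAGE and blotted to PVDF. Probed with 6E10 overnight at 4 °C, HRP secondary, chemiluminescence; α-tubulin loading control. Total oligomers quantified, n=6, SEM.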

MC65 [9] = assay: Effect on tetracycline deficiency-induced total amyloid beta40 level in human MC65 cells at 0.1 to 1 uM after 48 hrs by ELISA; format: functional, cell-based
Method in brief: (§5)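 MC65 cells in Opti-MEM (4×10^4 cells/well) treated at 37 °C under +TC or −TC for 48 h. Conditioned medium captured on BNT77-coated plates overnight at 4 °C, detected with HRP-BA27 (Aβ40) or HRP-BC05 (Aβ42) for 1 h at room temperature, TMB 30 min, A450. Values in pM from Aβ standard calibration curves.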

MC65 [10] = assay: Effect on tetracycline deficiency-induced total amyloid beta42 level in human MC65 cells at 0.1 to 1 uM after 48 hrs by ELISA; format: functional, cell-based; method in brief: as §5
[11] = target: Amyloid-beta precursor protein (Homo sapiens) (UniProt P05067); assay: Inhibition of amyloid beta42 (unknown origin) aggregation after 48 hrs by ThT assay
Method in brief: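 Aβ42 (25 μM in PBS pH 7.4, 9 μL) mixed with 1 μL of compound in DMSO (0.01–100 μM solutions), triplicates with solvent control, incubated dark at room temperature 48 h. Then 5 μM ThT in 50 mM glycine pH 8.0 added; fluorescence read at ex 446/em 490 nm, with no-ThT background subtracted.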

MC65 [12] = assay: Antioxidant activity in human MC65 cells assessed as decrease in tetracycline deficiency-mediated reactive oxygen species formation at 0.1 uM after 48 hrs by DCFH-DA probe-based flow cytometric analysis; format: functional, cell-based; method in brief: as §3

Sequence of Amyloid-beta precursor protein (Homo sapiens) (P05067 whole entry): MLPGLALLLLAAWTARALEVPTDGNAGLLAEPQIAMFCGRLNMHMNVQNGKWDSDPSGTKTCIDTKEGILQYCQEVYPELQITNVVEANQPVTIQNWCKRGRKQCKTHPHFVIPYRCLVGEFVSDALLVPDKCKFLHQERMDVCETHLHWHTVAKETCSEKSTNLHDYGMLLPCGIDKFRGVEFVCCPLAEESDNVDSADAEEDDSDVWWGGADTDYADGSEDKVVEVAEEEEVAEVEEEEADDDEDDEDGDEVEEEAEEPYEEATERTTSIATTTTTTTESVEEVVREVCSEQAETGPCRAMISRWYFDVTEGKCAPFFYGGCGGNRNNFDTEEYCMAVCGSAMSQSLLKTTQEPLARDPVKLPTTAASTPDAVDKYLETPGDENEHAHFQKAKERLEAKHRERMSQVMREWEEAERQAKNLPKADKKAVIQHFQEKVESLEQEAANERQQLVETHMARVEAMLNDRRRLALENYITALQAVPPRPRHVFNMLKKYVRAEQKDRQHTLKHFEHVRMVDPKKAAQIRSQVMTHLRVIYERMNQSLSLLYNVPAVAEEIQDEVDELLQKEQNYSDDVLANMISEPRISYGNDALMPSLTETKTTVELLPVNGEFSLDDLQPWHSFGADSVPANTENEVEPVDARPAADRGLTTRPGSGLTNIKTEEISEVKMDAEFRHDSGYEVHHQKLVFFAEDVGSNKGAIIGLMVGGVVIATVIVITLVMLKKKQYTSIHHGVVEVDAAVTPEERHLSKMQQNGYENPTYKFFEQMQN

Structure (SMILES): C[C@@H]1CC[C@@]2(OC1)O[C@H]1C[C@H]3[C@@H]4CC=C5C[C@@H](O)CC[C@]5(C)[C@H]4CC[C@]3(C)[C@H]1[C@@H]2C
Activity (MC65 [1]): inactive

Activity [5]: Not Active
Activity [6]: Not Active
Activity [7]: Not Active
inhibition [8]: Dose-dependent effect
inhibition [11]: Dose-dependent effect
Structure (SMILES): COc1cc(/C=C/C(=O)/C(Cc2cn(CCCCC(=O)NCCOCCOCCOCC(=O)O[C@H]3CC[C@@]4(C)C(=CC[C@H]5[C@@H]6C[C@@H]7O[C@]8(CC[C@@H](C)CO8)[C@@H](C)[C@@H]7[C@@]6(C)CC[C@@H]54)C3)nn2)=C(O)/C=C/c2ccc(O)c(OC)c2)ccc1O
Activity [2]: >=80%
EC50 [3]: 232 nM
Activity (MC65 [4]): Active
Activity (MC65 [9]): inactive
Activity (MC65 [10]): inactive

Structure (SMILES): COc1cc(/C=C/C(=O)/C(Cc2cn(CCCCCCCC(=O)NCCOCCOCCOCC(=O)O[C@H]3CC[C@@]4(C)C(=CC[C@H]5[C@@H]6C[C@@H]7O[C@]8(CC[C@@H](C)CO8)[C@@H](C)[C@@H]7[C@@]6(C)CC[C@@H]54)C3)nn2)=C(O)/C=C/c2ccc(O)c(OC)c2)ccc1O
Activity [2]: >=80%
EC50 [3]: 1040 nM

Activity [5]: Not Active
Activity [6]: Not Active
Activity [7]: Not Active
inhibition [8]: Dose-dependent effect
inhibition [11]: Dose-dependent effect
Structure (SMILES): COc1cc(/C=C/C(=O)/C(Cc2cn(CCOCCOCCNC(=O)CCC(=O)O[C@H]3CC[C@@]4(C)C(=CC[C@H]5[C@@H]6C[C@@H]7O[C@]8(CC[C@@H](C)CO8)[C@@H](C)[C@@H]7[C@@]6(C)CC[C@@H]54)C3)nn2)=C(O)/C=C/c2ccc(O)c(OC)c2)ccc1O
Activity [2]: >=80%
EC50 [3]: 112 nM
Activity (MC65 [12]): Active
Activity (MC65 [9]): inactive
Activity (MC65 [10]): inactive

Structure (SMILES): COc1cc(/C=C/C(=O)CC(=O)/C=C/c2ccc(O)c(OC)c2)ccc1O
Activity (MC65 [1]): inactive

Structure (SMILES): COC(=O)CCC(=O)NCCOCCOCCn1cc(C/C(C(=O)/C=C/c2ccc(O)c(OC)c2)=C(O)\C=C\c2ccc(O)c(OC)c2)nn1
Activity (MC65 [1]): inactive

Structure (SMILES): CCCCCC(=O)O[C@H]1CC[C@@]2(C)C(=CC[C@@H]3[C@@H]4C[C@@H]5O[C@]6(CC[C@@H](C)CO6)[C@@H](C)[C@@H]5[C@@]4(C)CC[C@@H]32)C1
Activity (MC65 [1]): inactive

Structure (SMILES): COc1cc(/C=C/C(=O)/C(Cc2cn(CCCCCCCCCC(=O)NCCOCCOCCOCC(=O)O[C@H]3CC[C@@]4(C)C(=CC[C@H]5[C@@H]6C[C@@H]7O[C@]8(CC[C@@H](C)CO8)[C@@H](C)[C@@H]7[C@@]6(C)CC[C@@H]54)C3)nn2)=C(O)/C=C/c2ccc(O)c(OC)c2)ccc1O
EC50 [3]: 309 nM

Structure (SMILES): COc1cc(/C=C/C(=O)/C(Cc2cn(CCCCCCCCCCCC(=O)NCCOCCOCCOCC(=O)O[C@H]3CC[C@@]4(C)C(=CC[C@H]5[C@@H]6C[C@@H]7O[C@]8(CC[C@@H](C)CO8)[C@@H](C)[C@@H]7[C@@]6(C)CC[C@@H]54)C3)nn2)=C(O)/C=C/c2ccc(O)c(OC)c2)ccc1O
EC50 [3]: 4620 nM

Structure (SMILES): COc1cc(/C=C/C(=O)/C(Cc2cn(CCCCCC(=O)NCCOCCOCCOCC(=O)O[C@H]3CC[C@@]4(C)C(=CC[C@H]5[C@@H]6C[C@@H]7O[C@]8(CC[C@@H](C)CO8)[C@@H](C)[C@@H]7[C@@]6(C)CC[C@@H]54)C3)nn2)=C(O)/C=C/c2ccc(O)c(OC)c2)ccc1O
Activity [2]: >=80%
EC50 [3]: 381 nM

Structure (SMILES): CC(C)Cc1cn(CCOCCOCCNC(=O)CCC(=O)O[C@H]2CC[C@@]3(C)C(=CC[C@H]4[C@@H]5C[C@@H]6O[C@]7(CC[C@@H](C)CO7)[C@@H](C)[C@@H]6[C@@]5(C)CC[C@@H]43)C2)nn1
Activity (MC65 [1]): inactive
